Reference: ChEMBL document CHEMBL3779886, “Cassane Diterpenoids from the Pericarps of Caesalpinia bonduc” (J Nat Prod, 2016)
Calls of active or inactive are those of the source.

What was measured:
Type in all cases: functional, cell-based
SH-SY5Y [1] = assay: Neuroprotective activity against amyloid beta(25 to 35)-induced toxicity in human SH-SY5Y cells assessed as cell viability at 1 to 10 uM pretreated for 2 hrs followed by protein addition measured after 24 hrs by MTT assay
Outline: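 Cells: high-passage SH-SY5Y (ATCC), 37 °C, 5% CO2. 2 h pretreatment with compound at 1 or 10 μM, or EGCG 10 μM, then 10 μM Aβ25−35 for 24 h with compound still present. MTT at 0.5 mg/mL final for 4 h, 37 °C; DMSO dissolution; read at 490 nm. Means ± SD, one-way ANOVA, p < 0.05.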

SH-SY5Y [2] = assay: Neuroprotective activity against OGD-induced toxicity in human SH-SY5Y cells assessed as cell viability at 1 to 10 uM pretreated for 2 hrs followed by OGD induction for 1 hr measured after 24 hrs by MTT assay
Outline: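 SH-SY5Y cells (high passage, ATCC) kept at 37 °C, 5% CO2. Pretreated with compound for 2 h, then OGD exposure (1 mg/mL as printed) for 1 h, followed by 24 h normal culture. Glucose-fed cells under normal conditions served as controls. MTT 0.5 mg/mL final, 4 h, 37 °C; DMSO; A490. Means ± SD, one-way ANOVA.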

SH-SY5Y [3] = assay: Neuroprotective activity against H2O2-induced toxicity in human SH-SY5Y cells assessed as cell viability at 1 to 10 uM pretreated for 2 hrs followed by H2O2 addition measured after 24 hrs by MTT assay
Outline: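 High-passage SH-SY5Y cells (ATCC), 37 °C, 5% CO2. Pretreatment for 2 h with compound at 1 or 10 μM, or N-acetylcysteine 300 μM, then 100 μM H2O2 for 24 h. Viability by MTT (0.5 mg/mL final, 4 h, 37 °C), DMSO solubilization, absorbance 490 nm. Means ± SD, one-way ANOVA, p < 0.05.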

Measured: Activity

C=C1c2ccoc2C[C@H]2[C@H]1CC[C@@]1(O)C(C)(C)[C@H](OC(C)=O)[C@H](OC(C)=O)[C@H](OC(C)=O)[C@]21C
inactive: SH-SY5Y [1] | SH-SY5Y [2] | SH-SY5Y [3]

COC(=O)[C@@H]1c2ccoc2C[C@H]2[C@H]1[C@@H](O)[C@H](OC(C)=O)[C@@]1(O)C(C)(C)CC[C@H](O)[C@]21C
inactive: SH-SY5Y [1] | SH-SY5Y [2] | SH-SY5Y [3]

CC(=O)O[C@@H]1[C@@H]2[C@H](Cc3occc3[C@@]2(C)O)[C@@]2(C)[C@@H](OC(C)=O)C[C@H](C)[C@@]3(C)O[C@@]23[C@H]1OC(C)=O
inactive: SH-SY5Y [1] | SH-SY5Y [2] | SH-SY5Y [3]

COC(=O)[C@@H]1c2ccoc2C[C@H]2[C@H]1[C@@H](OC(C)=O)[C@H](OC(C)=O)[C@@]1(O)C(C)(C)CCC[C@]21C
inactive: SH-SY5Y [1] | SH-SY5Y [2] | SH-SY5Y [3]

COC(=O)[C@@H]1c2ccoc2C[C@H]2[C@H]1[C@@H](OC(C)=O)[C@H](O)[C@@]1(O)C(C)(C)CCC(=O)[C@]21C
inactive: SH-SY5Y [1] | SH-SY5Y [2] | SH-SY5Y [3]

C=C1c2ccoc2C[C@H]2[C@H]1[C@@H](OC(C)=O)[C@H](OC(C)=O)[C@@]1(O)C(C)(C)CCC(=O)[C@]21C
inactive: SH-SY5Y [1] | SH-SY5Y [2] | SH-SY5Y [3]

CC(=O)O[C@@H]1[C@@H]2[C@H](Cc3occc3[C@@]2(C)O)[C@@]2(C)[C@@H](OC(C)=O)CC(C)=C(C)[C@]2(O)[C@H]1OC(C)=O
inactive: SH-SY5Y [1] | SH-SY5Y [2] | SH-SY5Y [3]

COC(=O)[C@@H]1c2ccoc2C[C@H]2[C@H]1[C@@H](O)[C@H](OC(C)=O)[C@@]1(O)C(C)(C)CCC(=O)[C@]21C
inactive: SH-SY5Y [1] | SH-SY5Y [2] | SH-SY5Y [3]

COC(=O)[C@@H]1c2ccoc2C[C@H]2[C@H]1[C@@H](OC(C)=O)[C@H](OC(C)=O)[C@@]1(O)C(C)(C)CC[C@H](O)[C@]21C
inactive: SH-SY5Y [1] | SH-SY5Y [2] | SH-SY5Y [3]
